Screening data as filed in PubChem.
NPY-Y1 antag: NPY-Y1 receptor antagonists, primary screen, cell-based; 200,000 tested, 1% active; inhibition, % at 3.6 µM; HEK293-CNG Y1 cells, membrane potential fluorescence; NPY at EC95, then isoproterenol; Neuropeptide Y receptor type 1 (Homo sapiens), P25929; AID 1040, 2008;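 active = inhibition above the campaign mean inhibition of all tested compounds plus 3 SD, cut at about 20% in these data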;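 also: 0% = DMSO wells given NPY plus isoproterenol and 100% = isoproterenol alone without NPY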
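Material: HEK293 cells with Y1 receptor plus CNG channel; times: compound incubation 1 h at room temperature, readout 45 min post-stimulation; signal: fluorescence, membrane potential probe; read-out basis: fluorescence ratio normalized to % inhibition between controls; benchmarks: full-block control isoproterenol-only wells, zero-block control NPY plus isoproterenol wells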
S1P4 antag: S1P4 receptor antagonists, primary screen, cell-based; Sphingosine 1-phosphate receptor 4 (Homo sapiens), O95977; S1P4-expressing cells, antagonist mode, reporter read-out; inhibition, % at 4.98 µM; 220,000 tested, 0.26% active; AID 1510, 2009; in the data active = inhibition above about 29%;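 also: 0% = wells stimulated with agonist and 100% = vehicle wells without agonist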
Target sequence (O95977 whole entry, looked up): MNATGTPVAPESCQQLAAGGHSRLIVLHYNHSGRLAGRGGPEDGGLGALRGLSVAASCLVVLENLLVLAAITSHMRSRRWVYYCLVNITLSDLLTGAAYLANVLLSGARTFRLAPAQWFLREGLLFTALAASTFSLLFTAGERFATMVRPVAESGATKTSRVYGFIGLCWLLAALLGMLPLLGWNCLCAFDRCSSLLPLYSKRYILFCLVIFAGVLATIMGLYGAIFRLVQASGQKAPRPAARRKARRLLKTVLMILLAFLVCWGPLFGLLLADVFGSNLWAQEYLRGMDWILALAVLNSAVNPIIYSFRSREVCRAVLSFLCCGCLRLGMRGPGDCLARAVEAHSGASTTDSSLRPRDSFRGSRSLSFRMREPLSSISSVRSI
NPY-Y1 PAM-ag: NPY-Y1 receptor potentiators or agonists, primary screen, cell-based | Neuropeptide Y receptor type 1 (Homo sapiens), P25929 | NPY-Y1 expressing cells, potentiator/agonist activation | activation, % at 3.6 µM | 220,000 tested, 0.37% active | AID 1304, 2008; in the data active = activation above about 33%, passing the limit was not always enough;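 also: cells stimulated with NPY at EC10 then isoproterenol at EC100; 0% = low agonist plus stimulus and 100% = saturating agonist plus stimulus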
NPY-Y2 antag: NPY-Y2 receptor antagonists, primary screen, cell-based | 140,000 tested, 0.99% active | NPY-Y2 expressing cells, antagonist mode | Neuropeptide Y receptor type 2 (Homo sapiens), P49146 | inhibition, % at 2.7 µM; in the data active = inhibition above about 17%;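 also: 0% = vehicle with agonist challenge and 100% = reference antagonist with challenge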
S1P4 ag: S1P4 receptor agonists, primary screen, cell-based; Sphingosine 1-phosphate receptor 4 (Homo sapiens), O95977; S1P4-expressing cell line, agonist reporter assay; activation, % at 4.98 µM; 220,000 tested, 0.35% active; AID 1509, 2009; in the data active = activation above about 11%;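 also: 0% = DMSO vehicle and 100% = reference agonist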
NPY-Y2 PAM-ag: NPY-Y2 potentiators or agonists, primary screen, cell-based; cells expressing NPY-Y2, potentiator/agonist read-out; activation, % at 3.6 µM; 220,000 tested, 0.45% active; AID 1359, 2008; in the data active = activation above about 27%;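 also: cells stimulated with NPY near EC25 plus isoproterenol at EC100; 0% = vehicle plus submaximal agonist and 100% = vehicle plus saturating agonist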
NPY1 antag ctr: NPY-Y1 receptor antagonists, selectivity check, counter-screen for NPY-Y2 antagonist project, cell-based | shares compounds with NPY-Y2 antag | cell-based NPY-Y1 antagonism counterscreen | inhibition, % at 3.6 µM | 710 tested, 19% active | AID 1256, 2008; in the data active = inhibition above about 20%;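 also: cells challenged with NPY then isoproterenol with cAMP sensed through a CNG channel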
NPY-Y2 ant conf: NPY-Y2 receptor antagonists, retest of hits, confirmation, HEK293-CNG cells, membrane potential fluorescence, triplicate | shares compounds with NPY-Y2 antag | AID 1257, 2008 | HEK293 NPY-Y2 CNG channel | inhibition, % at 2.8 µM | 710 tested, 32% active;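 active = mean inhibition of triplicate wells above the hit cutoff set in the primary screen, cut at about 17% in these data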;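 also: 0% = DMSO with NPY challenge and 100% = BIIE0246 high control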
An asterisk follows results filed as active. Sampled rows, rich in hits. Any-hit rate of the full collection: about 2.4%.

How did Cc1[nH]c2c(C)cccc2c1CCNC(=O)c1ccc2c(c1[N+](=O)[O-])C(=O)c1ccccc1C2=O do in these assays?
NPY-Y1 antag: -22; S1P4 antag: -7; NPY-Y1 PAM-ag: 68*; NPY-Y2 antag: -6; S1P4 ag: -1; NPY-Y2 PAM-ag: 59*

How did Cc1ccc(SCc2[nH]nc3c2C(c2cccnc2)C(C#N)=C(N)O3)cc1 (configuration not stated) do in these assays?
NPY-Y1 antag: 6; S1P4 antag: -23; NPY-Y1 PAM-ag: -13; NPY-Y2 antag: 18*; S1P4 ag: 1; NPY-Y2 PAM-ag: 7; NPY1 antag ctr: 93*; NPY-Y2 ant conf: 81*

How did CC(C)(C)C1CCC(OC(=O)CN2CCCCC2)CC1 (configuration not stated) do in these assays?
S1P4 antag: 15; NPY-Y1 PAM-ag: -8; S1P4 ag: 0; NPY-Y2 PAM-ag: -8

What do the screens show for `Cc1ccc(S(=O)(=O)N(CC(=O)O)Cc2ccccc2F)cc1`?
NPY-Y1 antag: -1; S1P4 antag: -13; NPY-Y1 PAM-ag: -12; NPY-Y2 antag: 6; S1P4 ag: 1; NPY-Y2 PAM-ag: 5

How did Cc1ccc(-c2cc(C(=O)NCc3ccc4c(c3)OCO4)no2)cc1 do in these assays?
NPY-Y1 antag: 17; S1P4 antag: -5; NPY-Y1 PAM-ag: -41; NPY-Y2 antag: 18*; S1P4 ag: -1; NPY-Y2 PAM-ag: -12; NPY1 antag ctr: 14; NPY-Y2 ant conf: 10

How did CCOC(=O)c1cc(-c2ccccc2)sc1NC(=O)CC do in these assays?
NPY-Y1 antag: 1; S1P4 antag: -9; NPY-Y1 PAM-ag: -28; NPY-Y2 antag: 21*; S1P4 ag: 1; NPY-Y2 PAM-ag: -5; NPY1 antag ctr: 1; NPY-Y2 ant conf: 0

What do the screens show for `Cc1cc(Br)ccc1OCCCCNC(C)(C)C`?
NPY-Y1 antag: -2; S1P4 antag: 23; NPY-Y1 PAM-ag: -12; NPY-Y2 antag: 6; S1P4 ag: -1; NPY-Y2 PAM-ag: 3

Results for Cc1ccc2c(c1)C(=O)c1ccccc1CS2=O (configuration not stated) ?
NPY-Y1 antag: 0; S1P4 antag: -11; NPY-Y1 PAM-ag: 16; NPY-Y2 antag: 1; S1P4 ag: 2; NPY-Y2 PAM-ag: 0

What do the screens show for `C/C(=N\O)c1ccc(N2C(=O)C3CC=C(Cl)CC3C2=O)cc1` (configuration not stated)?
NPY-Y1 antag: 13; S1P4 antag: -21; NPY-Y1 PAM-ag: -5; NPY-Y2 antag: 23*; S1P4 ag: 4; NPY-Y2 PAM-ag: -22; NPY1 antag ctr: 5; NPY-Y2 ant conf: 17

Results for Cc1cc(NC(=O)C2CCCCC2)n(-c2nc3ccccc3[nH]2)n1 ?
NPY-Y1 antag: 9; S1P4 antag: -14; NPY-Y1 PAM-ag: -23; NPY-Y2 antag: 17*; S1P4 ag: 0; NPY-Y2 PAM-ag: -14; NPY1 antag ctr: 22*; NPY-Y2 ant conf: 13

How did COc1ccccc1C(=O)Nc1cc(-c2nn3c(C)nnc3s2)ccc1C do in these assays?
NPY-Y1 antag: 1; S1P4 antag: 1; NPY-Y1 PAM-ag: -18; NPY-Y2 antag: 4; S1P4 ag: 0; NPY-Y2 PAM-ag: 7

How did CCN(CC)CC#CCC(C)(c1ccccc1)c1ccccc1 do in these assays?
NPY-Y1 antag: 12; S1P4 antag: 3; NPY-Y1 PAM-ag: -54; NPY-Y2 antag: 18*; S1P4 ag: 1; NPY-Y2 PAM-ag: -26; NPY1 antag ctr: 13; NPY-Y2 ant conf: 21*

How did N#CC(C#N)=C1C=CC=CN1/C(=C\c1ccco1)C(=O)c1ccc(Cl)cc1 do in these assays?
NPY-Y1 antag: -1; S1P4 antag: 9; NPY-Y1 PAM-ag: -1; NPY-Y2 antag: 18*; S1P4 ag: 1; NPY-Y2 PAM-ag: -8; NPY1 antag ctr: 15; NPY-Y2 ant conf: 83*

How did Cc1nn(-c2cc(N3CCCCC3)ccc2N)c(=O)c2ccccc12 do in these assays?
NPY-Y1 antag: -1; S1P4 antag: -8; NPY-Y1 PAM-ag: -7; NPY-Y2 antag: 0; S1P4 ag: 1; NPY-Y2 PAM-ag: 11

What do the screens show for `Cc1ccc(OCC(=O)NCc2cccs2)cc1`?
NPY-Y1 antag: 11; S1P4 antag: -27; NPY-Y1 PAM-ag: -17; NPY-Y2 antag: 1; S1P4 ag: -2; NPY-Y2 PAM-ag: -8

What do the screens show for `COc1ccc(-c2ccnc(SCC(=O)c3ccc(Br)cc3)n2)cc1`?
NPY-Y1 antag: 5; S1P4 antag: 4; NPY-Y1 PAM-ag: 6; NPY-Y2 antag: 21*; S1P4 ag: 0; NPY-Y2 PAM-ag: 0; NPY1 antag ctr: 42*; NPY-Y2 ant conf: 42*

How did COC(=O)CNC(=O)C12CC3CC(C1)CC(c1ccc(C)cc1)(C3)C2 do in these assays?
NPY-Y1 antag: 6; S1P4 antag: -15; NPY-Y1 PAM-ag: 6; S1P4 ag: -2; NPY-Y2 PAM-ag: -10

Results for CCC1=Nc2ccc(Br)cc2C(c2ccccc2)N1CC(=O)OC (configuration not stated) ?
NPY-Y1 antag: 14; S1P4 antag: -7; NPY-Y1 PAM-ag: 6; NPY-Y2 antag: 23*; S1P4 ag: 0; NPY-Y2 PAM-ag: -16; NPY1 antag ctr: 13; NPY-Y2 ant conf: 23*

What do the screens show for `Cc1ccc(OCC(=O)NC(=S)Nc2cccc(NC(=O)c3ccccc3)c2)cc1`?
NPY-Y1 antag: 2; S1P4 antag: -4; NPY-Y1 PAM-ag: 4; NPY-Y2 antag: 37*; S1P4 ag: 1; NPY-Y2 PAM-ag: -6; NPY1 antag ctr: 14; NPY-Y2 ant conf: 17

What do the screens show for `COc1ccc(C(=O)N2CCN(Cc3nc(CC4CC4)no3)CC2)cc1`?
NPY-Y1 antag: -1; S1P4 antag: -5; NPY-Y1 PAM-ag: 1; S1P4 ag: 2; NPY-Y2 PAM-ag: -9

What do the screens show for `Cn1ncc(C#N)c1/N=C/N(Cc1ccccc1)Cc1ccccc1`?
NPY-Y1 antag: 22*; S1P4 antag: -6; NPY-Y1 PAM-ag: -70; NPY-Y2 antag: 26*; S1P4 ag: -1; NPY-Y2 PAM-ag: -32

Results for COc1ccc(OC)c(C(=O)c2ccc(C(=O)Nc3cccc4ccccc34)cc2)c1 ?
NPY-Y1 antag: 1; S1P4 antag: -8; NPY-Y1 PAM-ag: 4; NPY-Y2 antag: 6; S1P4 ag: -3; NPY-Y2 PAM-ag: 2
